Assays:
[1] = molecular target: Cyclin-dependent kinase 11B (Homo sapiens, UniProt P21127); assay: Competitive binding affinity to CDC2L1 (unknown origin) at 10 uM in presence of ATP relative to control
Summary of the method: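 In vitro ATP-site competition binding format, run as one member of a diverse 128-kinase profiling panel. Each compound was tested at a single concentration across the whole panel.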

[2] = molecular target: Casein kinase I isoform delta (Homo sapiens) (UniProt P48730); assay: Competitive binding affinity to CSNK1D (unknown origin) at 10 uM in presence of ATP relative to control
[3] = molecular target: Serine/threonine-protein kinase 32C (Homo sapiens) (UniProt Q86UX6); assay: Competitive binding affinity to YANK3 (unknown origin) at 10 uM in presence of ATP relative to control
[4] = molecular target: T1, Inhibitor of nuclear factor kappa-B kinase subunit epsilon (Homo sapiens) (UniProt Q14164); assay: Competitive binding affinity to IKKepsilon (unknown origin) at 10 uM in presence of ATP relative to control
T1 sequence (whole entry): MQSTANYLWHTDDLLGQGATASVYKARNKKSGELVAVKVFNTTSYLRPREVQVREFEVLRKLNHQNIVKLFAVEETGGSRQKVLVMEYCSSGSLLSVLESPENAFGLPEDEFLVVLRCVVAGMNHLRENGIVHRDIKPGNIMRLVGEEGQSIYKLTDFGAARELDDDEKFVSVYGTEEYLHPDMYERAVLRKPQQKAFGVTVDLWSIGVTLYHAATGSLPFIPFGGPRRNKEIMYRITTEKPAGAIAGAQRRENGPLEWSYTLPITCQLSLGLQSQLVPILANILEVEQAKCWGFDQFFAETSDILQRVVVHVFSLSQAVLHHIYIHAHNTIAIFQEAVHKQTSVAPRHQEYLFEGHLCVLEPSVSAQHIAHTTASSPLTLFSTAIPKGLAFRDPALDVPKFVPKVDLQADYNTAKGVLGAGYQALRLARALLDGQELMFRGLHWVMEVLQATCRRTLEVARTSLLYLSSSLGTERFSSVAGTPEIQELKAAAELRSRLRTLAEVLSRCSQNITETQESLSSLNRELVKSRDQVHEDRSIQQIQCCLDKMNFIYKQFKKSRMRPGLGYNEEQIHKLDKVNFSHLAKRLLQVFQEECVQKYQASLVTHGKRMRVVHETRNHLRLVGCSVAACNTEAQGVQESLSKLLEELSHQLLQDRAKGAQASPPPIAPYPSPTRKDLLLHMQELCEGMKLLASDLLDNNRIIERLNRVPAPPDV

[5] = molecular target: T2, Discoidin domain-containing receptor 2 (Homo sapiens) (UniProt Q16832); assay: Competitive binding affinity to DDR2 (unknown origin) at 10 uM in presence of ATP relative to control
T2 sequence (whole entry): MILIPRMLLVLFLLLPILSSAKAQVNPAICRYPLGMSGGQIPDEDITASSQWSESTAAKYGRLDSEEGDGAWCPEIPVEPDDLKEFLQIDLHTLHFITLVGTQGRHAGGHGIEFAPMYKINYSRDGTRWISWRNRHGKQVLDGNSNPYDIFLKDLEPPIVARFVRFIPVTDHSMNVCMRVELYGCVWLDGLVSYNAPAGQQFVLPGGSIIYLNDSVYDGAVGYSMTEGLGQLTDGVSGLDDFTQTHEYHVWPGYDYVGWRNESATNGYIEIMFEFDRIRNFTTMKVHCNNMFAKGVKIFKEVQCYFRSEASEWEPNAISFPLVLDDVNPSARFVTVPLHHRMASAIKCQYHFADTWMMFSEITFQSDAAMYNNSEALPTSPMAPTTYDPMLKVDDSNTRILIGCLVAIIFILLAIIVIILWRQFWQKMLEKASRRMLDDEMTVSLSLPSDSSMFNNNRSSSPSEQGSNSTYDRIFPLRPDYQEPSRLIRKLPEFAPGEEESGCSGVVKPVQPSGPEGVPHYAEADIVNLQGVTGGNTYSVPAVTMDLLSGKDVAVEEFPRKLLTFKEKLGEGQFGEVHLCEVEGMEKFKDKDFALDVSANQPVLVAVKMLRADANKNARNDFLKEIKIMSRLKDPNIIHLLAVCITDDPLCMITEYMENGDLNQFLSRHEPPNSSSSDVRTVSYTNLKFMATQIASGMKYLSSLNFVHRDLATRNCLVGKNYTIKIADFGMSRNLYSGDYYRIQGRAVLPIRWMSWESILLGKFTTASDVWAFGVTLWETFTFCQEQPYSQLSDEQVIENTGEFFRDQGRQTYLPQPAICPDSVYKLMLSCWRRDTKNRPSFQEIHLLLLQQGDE

[6] = molecular target: Serine/threonine-protein kinase PAK 2 (Homo sapiens) (UniProt Q13177); assay: Competitive binding affinity to PAK2 (unknown origin) at 10 uM in presence of ATP relative to control
Summary of the method: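 In vitro ATP-site competition binding assay across a diverse panel of 128 kinases, with compound tested at a single concentration. Kinase selectivity scores (S15) were calculated from the panel profiles.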

[7] = molecular target: T3, Serine/threonine-protein kinase DCLK1 (Homo sapiens) (UniProt O15075); assay: Competitive binding affinity to DCAMKL1 (unknown origin) at 10 uM in presence of ATP relative to control
T3 sequence (whole entry): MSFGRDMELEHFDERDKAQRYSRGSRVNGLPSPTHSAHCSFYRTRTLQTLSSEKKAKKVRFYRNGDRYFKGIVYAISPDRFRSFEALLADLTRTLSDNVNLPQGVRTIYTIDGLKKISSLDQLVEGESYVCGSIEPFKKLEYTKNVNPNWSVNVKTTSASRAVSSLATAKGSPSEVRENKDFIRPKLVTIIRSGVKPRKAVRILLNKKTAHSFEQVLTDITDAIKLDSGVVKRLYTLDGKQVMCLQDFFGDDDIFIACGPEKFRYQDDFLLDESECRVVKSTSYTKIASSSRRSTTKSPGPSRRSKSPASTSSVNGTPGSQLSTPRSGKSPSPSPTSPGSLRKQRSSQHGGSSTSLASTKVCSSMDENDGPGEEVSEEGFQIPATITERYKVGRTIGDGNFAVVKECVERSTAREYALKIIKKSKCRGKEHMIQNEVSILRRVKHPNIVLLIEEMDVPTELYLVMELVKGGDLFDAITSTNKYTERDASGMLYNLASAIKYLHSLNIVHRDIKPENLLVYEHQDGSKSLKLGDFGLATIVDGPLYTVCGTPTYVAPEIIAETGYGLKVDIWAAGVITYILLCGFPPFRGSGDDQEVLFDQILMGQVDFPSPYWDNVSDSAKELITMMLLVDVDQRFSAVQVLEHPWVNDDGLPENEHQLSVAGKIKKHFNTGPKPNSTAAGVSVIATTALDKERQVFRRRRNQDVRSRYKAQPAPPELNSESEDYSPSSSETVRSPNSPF

Chain of Cyclin-dependent kinase 11B (P21127 whole entry): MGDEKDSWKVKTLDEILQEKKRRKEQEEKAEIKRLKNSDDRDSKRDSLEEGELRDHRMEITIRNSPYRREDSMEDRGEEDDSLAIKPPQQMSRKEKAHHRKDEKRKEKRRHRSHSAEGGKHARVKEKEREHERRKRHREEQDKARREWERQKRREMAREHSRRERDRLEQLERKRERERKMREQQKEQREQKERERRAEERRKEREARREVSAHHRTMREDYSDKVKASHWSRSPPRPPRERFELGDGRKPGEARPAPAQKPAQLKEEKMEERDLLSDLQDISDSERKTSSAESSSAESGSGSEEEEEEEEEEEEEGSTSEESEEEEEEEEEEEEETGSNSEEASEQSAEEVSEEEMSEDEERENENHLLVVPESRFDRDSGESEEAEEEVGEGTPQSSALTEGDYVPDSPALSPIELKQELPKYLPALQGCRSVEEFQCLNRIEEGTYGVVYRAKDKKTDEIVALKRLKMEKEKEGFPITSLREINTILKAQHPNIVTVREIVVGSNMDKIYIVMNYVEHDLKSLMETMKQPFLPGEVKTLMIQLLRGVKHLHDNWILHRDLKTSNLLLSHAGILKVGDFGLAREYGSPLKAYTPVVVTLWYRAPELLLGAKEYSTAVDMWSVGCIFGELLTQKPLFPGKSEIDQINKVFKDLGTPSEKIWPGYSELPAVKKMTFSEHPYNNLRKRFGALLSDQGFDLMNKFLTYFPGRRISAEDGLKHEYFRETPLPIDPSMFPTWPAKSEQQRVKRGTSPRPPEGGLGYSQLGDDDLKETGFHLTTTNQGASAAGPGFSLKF
Chain of Serine/threonine-protein kinase PAK 2 (Homo sapiens) (Q13177 whole entry): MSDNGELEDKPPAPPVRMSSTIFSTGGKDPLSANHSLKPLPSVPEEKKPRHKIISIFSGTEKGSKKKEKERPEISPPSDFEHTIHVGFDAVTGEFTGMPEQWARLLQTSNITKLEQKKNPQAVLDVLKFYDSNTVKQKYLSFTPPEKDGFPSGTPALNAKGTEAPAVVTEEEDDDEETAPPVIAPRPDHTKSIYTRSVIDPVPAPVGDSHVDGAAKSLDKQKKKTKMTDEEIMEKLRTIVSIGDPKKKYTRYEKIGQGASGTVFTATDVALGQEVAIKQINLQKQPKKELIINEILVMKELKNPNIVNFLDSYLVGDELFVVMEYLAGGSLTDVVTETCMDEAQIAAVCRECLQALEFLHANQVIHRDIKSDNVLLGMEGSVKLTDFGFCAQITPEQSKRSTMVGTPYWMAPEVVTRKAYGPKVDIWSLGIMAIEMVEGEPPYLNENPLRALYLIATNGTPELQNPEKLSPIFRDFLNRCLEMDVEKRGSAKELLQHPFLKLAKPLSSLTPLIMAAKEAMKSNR
Chain of Casein kinase I isoform delta (Homo sapiens) (P48730 whole entry, looked up, canonical isoform): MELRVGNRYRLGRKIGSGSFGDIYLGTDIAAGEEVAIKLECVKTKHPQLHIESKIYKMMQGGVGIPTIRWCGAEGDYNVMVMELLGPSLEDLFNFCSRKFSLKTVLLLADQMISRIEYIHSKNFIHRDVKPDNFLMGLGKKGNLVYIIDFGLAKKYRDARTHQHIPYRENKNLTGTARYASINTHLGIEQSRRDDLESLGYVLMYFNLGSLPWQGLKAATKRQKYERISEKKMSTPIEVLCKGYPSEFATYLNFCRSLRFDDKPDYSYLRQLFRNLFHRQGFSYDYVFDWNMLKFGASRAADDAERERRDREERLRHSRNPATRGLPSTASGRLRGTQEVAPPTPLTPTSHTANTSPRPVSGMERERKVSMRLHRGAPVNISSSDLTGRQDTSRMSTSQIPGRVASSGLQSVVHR
Chain of Serine/threonine-protein kinase 32C (Homo sapiens) (Q86UX6 whole entry): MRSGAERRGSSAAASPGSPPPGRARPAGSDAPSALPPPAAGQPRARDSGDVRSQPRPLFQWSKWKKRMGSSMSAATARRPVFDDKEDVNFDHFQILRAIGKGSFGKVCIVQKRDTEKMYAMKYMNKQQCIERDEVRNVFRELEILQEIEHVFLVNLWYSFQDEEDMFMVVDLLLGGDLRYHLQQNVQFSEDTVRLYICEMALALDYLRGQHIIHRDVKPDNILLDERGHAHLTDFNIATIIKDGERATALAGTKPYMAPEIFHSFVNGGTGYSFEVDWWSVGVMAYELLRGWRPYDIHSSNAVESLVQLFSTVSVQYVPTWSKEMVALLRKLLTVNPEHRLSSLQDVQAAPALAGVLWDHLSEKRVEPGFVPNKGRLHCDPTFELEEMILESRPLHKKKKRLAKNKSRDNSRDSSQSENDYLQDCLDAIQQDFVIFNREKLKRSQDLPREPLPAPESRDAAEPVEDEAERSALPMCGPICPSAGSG

## O[C@H]1CC[C@H](Nc2nccc(-n3nnc4ccccc43)n2)CC1
[1]
  inhibition: 100%
[2]
  inhibition: 100%
[3]
  inhibition: < 50%
[4]
  inhibition: < 50%
[5]
  inhibition: < 50%
[6]
  inhibition: < 50%
[7]
  inhibition: 66%

## CS(=O)(=O)CCCOc1cccc2c1ccn2-c1ccnc(N[C@H]2CC[C@H](C(=O)N3CCC(O)CC3)CC2)n1
[1]
  inhibition: > 85%

## O[C@H]1CC[C@H](Nc2nccc(-n3ncc4ccccc43)n2)CC1
[1]
  inhibition: 97%
[2]
  inhibition: 96%
[3]
  inhibition: < 50%
[4]
  inhibition: < 50%
[5]
  inhibition: < 50%
[6]
  inhibition: < 50%
[7]
  inhibition: < 50%

## O[C@H]1CC[C@H](Nc2nccc(-c3n[nH]c4ccccc34)n2)CC1
[2]
  inhibition: 100%
[3]
  inhibition: < 50%
[6]
  inhibition: 82%

## O[C@H]1CC[C@H](Nc2nccc(-n3ccc4ccccc43)n2)CC1
[1]
  inhibition: 97%
[2]
  inhibition: 91%
[3]
  inhibition: < 50%
[4]
  inhibition: < 50%
[5]
  inhibition: < 50%
[6]
  inhibition: < 50%
[7]
  inhibition: < 50%

From ChEMBL document CHEMBL2424622, “Development of amino-pyrimidine inhibitors of c-Jun N-terminal kinase (JNK): kinase profiling guided optimization of a 1,2,3-benzotriazole lead” (Bioorg Med Chem Lett, 2013)
